≈ marks a conversion by molar mass, not a printed value. Calls of active or inactive are those of the source. The calls are words filed in the database; no cut-off is given here.
What was measured:
[1] = tested on: Candida albicans; experiment: Antimicrobial activity against Candida albicans ATCC 10231 at 380 ug by Kirby-Bauer disk diffusion test; assay type: functional, organism-based
In short: (§1)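 Modified Kirby-Bauer disc diffusion on Muller-Hinton agar. Inhibition-zone diameter, disc diameter included, measured with a ruler from under the plate and recorded in mm.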

[2] = Dissolution of the compound in phosphate buffer at pH 6.8 measured over 12 hrs using solid lipid nanoparticle formulation by dialysis bag diffusion method; assay type: physicochemical; conditions: artificial membrane, pH 6.8, 12 h
In short: (§2)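 SLNs made by hot emulsification-ultrasonication with Compritol as lipid and 3% Pluronic F68 aqueous phase. Homogenized at 10,000 rpm and 75 °C for 15 min, then probe-sonicated 10 min.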

[3] = Dissolution of the compound in phosphate buffer at pH 6.8 measured within 2 hrs by dialysis bag diffusion method; assay type: physicochemical; conditions: artificial membrane, pH 6.8, 2 h
In short: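 Formula or compound suspension (3 ml) in 12 kDa MWCO dialysis bags, in 500 ml enzyme-free phosphate buffer pH 6.8, 37 °C, 50 rpm. 5 ml samples taken with replacement over 12 h. Cumulative % release determined by UV absorbance against a calibration curve.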

[4] = Permeability of the compound in simulated dialysis membrane at pH 6.8 measured within 6 hrs by Franz diffusion cell-based spectrophotometric method; assay type: ADME, cell membranes; conditions: artificial membrane, pH 6.8, 6 h
In short: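 Franz cell with dialysis membrane. 1 ml of SLN formula or compound suspension in the donor chamber; receptor holds phosphate buffer pH 6.8 at 37 °C, magnetically stirred. Receptor sampled with replacement over 6 h; concentration by UV absorbance against a calibration curve.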

[5] = Permeability of the compound in simulated dialysis membrane at pH 6.8 measured within 6 hrs using solid lipid nanoparticle formulation by Franz diffusion cell-based spectrophotometric method; assay type: ADME, cell membranes; conditions: artificial membrane, pH 6.8, 6 h; in short: as §2
[6] = tested on: Staphylococcus aureus; experiment: Antimicrobial activity against Staphylococcus aureus ATCC 29213 assessed as diameter of inhibition zone at 380 ug by Kirby-Bauer disk diffusion test; assay type: functional; in short: as §1
[7] = tested on: Staphylococcus aureus; experiment: Antimicrobial activity against Staphylococcus aureus ATCC 29213 measured after 18 hrs by broth microdilution method; assay type: functional; conditions: ATCC 29213, 18 h
In short: (§3)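 Broth microdilution in 96-well plates. Compound stock 10 mg/ml in DMSO, two-fold serial dilutions from final 1024 to 0.5 µg/ml in water plus double-strength nutrient broth. Inoculum from direct colony suspension in saline adjusted to 0.5 McFarland, final 5 × 10⁵ CFU per well, used within 15 min. Positive and negative control rows.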

[8] = tested on: Escherichia coli; experiment: Antimicrobial activity against Escherichia coli ATCC 25922 measured after 18 hrs by broth microdilution method; assay type: functional; conditions: ATCC 25922, 18 h; in short: as §3
[9] = tested on: Klebsiella pneumoniae; experiment: Antimicrobial activity against Klebsiella pneumoniae ATCC 700603 measured after 18 hrs by broth microdilution method; assay type: functional; conditions: Klebsiella pneumoniae, 700603, 18 h; in short: as §3
[10] = tested on: Proteus mirabilis; experiment: Antimicrobial activity against Proteus mirabilis ATCC 14153 measured after 18 hrs by broth microdilution method; assay type: functional; conditions: ATCC 14153, 18 h; in short: as §3
[11] = tested on: Pseudomonas aeruginosa; experiment: Antimicrobial activity against Pseudomonas aeruginosa ATCC 27853 measured after 18 hrs by broth microdilution method; assay type: functional; conditions: ATCC 27853, 18 h; in short: as §3
[12] = tested on: Acinetobacter baumannii; experiment: Antimicrobial activity against clinical isolate of Acinetobacter baumannii measured after 18 hrs by broth microdilution method; assay type: functional; in short: as §3
[13] = tested on: Candida albicans; experiment: Antimicrobial activity against Candida albicans ATCC 10231 measured after 18 hrs by broth microdilution method; assay type: functional; conditions: ATCC 10231, 18 h; in short: as §3
[14] = tested on: Staphylococcus aureus; experiment: Antimicrobial activity against Staphylococcus aureus ATCC 29213 measured after 18 hrs using solid lipid nanoparticle formulation by broth microdilution method; assay type: functional; conditions: ATCC 29213, 18 h; in short: as §3
[15] = tested on: Escherichia coli; experiment: Antimicrobial activity against Escherichia coli ATCC 25922 measured after 18 hrs using solid lipid nanoparticle formulation by broth microdilution method; assay type: functional; conditions: ATCC 25922, 18 h; in short: as §3
[16] = tested on: Klebsiella pneumoniae; experiment: Antimicrobial activity against Klebsiella pneumoniae ATCC 700603 measured after 18 hrs using solid lipid nanoparticle formulation by broth microdilution method; assay type: functional; conditions: Klebsiella pneumoniae, 700603, 18 h; in short: as §3
[17] = tested on: Proteus mirabilis; experiment: Antimicrobial activity against Proteus mirabilis ATCC 14153 measured after 18 hrs using solid lipid nanoparticle formulation by broth microdilution method; assay type: functional; conditions: ATCC 14153, 18 h; in short: as §3
[18] = tested on: Pseudomonas aeruginosa; experiment: Antimicrobial activity against Pseudomonas aeruginosa ATCC 27853 measured after 18 hrs using solid lipid nanoparticle formulation by broth microdilution method; assay type: functional; conditions: ATCC 27853, 18 h; in short: as §3
[19] = tested on: Acinetobacter baumannii; experiment: Antimicrobial activity against clinical isolate of Acinetobacter baumannii measured after 18 hrs using solid lipid nanoparticle formulation by broth microdilution method; assay type: functional; in short: as §3
[20] = tested on: Candida albicans; experiment: Antimicrobial activity against Candida albicans ATCC 10231 measured after 18 hrs using solid lipid nanoparticle formulation by broth microdilution method; assay type: functional; conditions: ATCC 10231, 18 h; in short: as §3

Row | Activity [2] [%] | Activity [3] [%] | permeability [4] [%] | permeability [5] [%] | MIC [7] [mg/L] | MIC [8] [mg/L] | MIC [9] [mg/L] | MIC [10] [mg/L] | MIC [11] [mg/L] | MIC [12] [mg/L] | MIC [13] [mg/L] | MIC [14] [mg/L] | MIC [15] [mg/L] | MIC [16] [mg/L] | MIC [17] [mg/L] | MIC [18] [mg/L] | MIC [19] [mg/L] | MIC [20] [mg/L] | Structure (SMILES) | Activity [1] | growth inhibition (GI) [6] | other results
1 | 93.2 | 87.8 | 67.2 | 100 | 32 (≈ 120 µM) | 64 (≈ 239 µM) | > 1020 | > 1020 | > 1020 | > 1020 | > 1020 | 32 (≈ 120 µM) | 256 (≈ 958 µM) | > 1020 | > 1020 | > 1020 | > 1020 | > 1020 | COc1ccc([C@@H]2[C@@H](O)[C@H](O)[C@@H](C)N2C)cc1OC | inactive | Active | 
2 | 92.1 | 91.8 | 62.7 | 100 | 2 (≈ 7.96 µM) | 8 (≈ 31.8 µM) | 256 (≈ 1020 µM) | 16 (≈ 63.7 µM) | > 1020 | > 1020 | > 1020 | 2 (≈ 7.96 µM) | 8 (≈ 31.8 µM) | 512 (≈ 2040 µM) | 8 (≈ 31.8 µM) | > 1020 | > 1020 | > 1020 | COCc1ccc([C@@H]2[C@@H](O)[C@H](O)[C@@H](C)N2C)cc1 | inactive | Active | 
3 | 90.2 | 96.7 | 59.1 | 100 | ≤ 0.5 | 4 (≈ 15.7 µM) | > 1020 | > 1020 | > 1020 | 512 (≈ 2010 µM) | > 1020 | ≤ 0.5 | 16 (≈ 62.7 µM) | 1020 (≈ 4010 µM) | > 1020 | > 1020 | 512 (≈ 2010 µM) | > 1020 | COc1ccc([C@@H]2[C@@H](O)[C@H](O)[C@@H](C)N2C)c(F)c1 | inactive |  | zone of inhibition at 380 µg/disc ([6]; read-out: DIZ): 30 mm

Source: ChEMBL document CHEMBL4480414, “Design and total synthesis of (-)-codonopsinine, (-)-codonopsine and codonopsinine analogues by O-(2-oxopyrrolidin-5-yl)trichloroacetimidate as amidoalkylating agent with improved antimicrobial activity via solid lipid nanoparticle formulations” (Bioorg Med Chem, 2019)
